From PubChem BioAssay
Cneo AK release: Cryptococcus neoformans cell lysis inducers, primary screen, AK release luminescence, single concentration; C. neoformans lysis, adenylate kinase release luminescence, 4 h; normalised: neutral wells 0, clomiphene wells 100; lysis activity, % at 15 µM; hit rate 0.2% among 360,000;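 active = mean lysis activity across replicates of at least 80%, whatever share of replicates individually reach that level; inactive = mean lysis activity below 80%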
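Material – Cryptococcus neoformans yeast cells · Quantity – 5 × 10^6 yeast cells/mL · Buffer or medium – YPD medium · Compound – single dose · Timing – 4 h static compound exposure, 37 °C, read 1 h post-reagent · Signal – adenylate kinase release luminescence · Read-out basis – lysis from increased AK signal · Benchmarks – Clomiphene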
Wnt act: Wnt/beta-catenin pathway activators, primary screen, cell-based, plate reader, single point | hit rate 1.2% among 300,000 | AID 743398, 2014 | Wnt/beta-catenin reporter cell assay, activator | activation, % at 9.35 µM; in the data active = activation above about 30%, passing the limit was not always enough; inconclusive = no clear call, values can overlap the other calls;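 also: 0% = neutral control wells and 100% = positive control wells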
MITF TRPM1 HTS: activators of MITF-driven TRPM1 promoter reporter, primary screen, cell-based, SK-MEL-5, luciferase, single point; AID 588334, 2011; activation, % at 12.5 µM; SK-MEL-5 TRPM1-promoter luciferase, 24 h; % of positive control, neutral wells = 0; hit rate 0.75% among 300,000;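 active = mean activation of at least 80% with every replicate also reaching 80%; inconclusive = mean reaches 80% but some replicate falls short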;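 also: 0% = neutral control wells and 100% = parthenolide positive control wells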
PGC1a acetyl inh: inhibitors of PGC1a acetylation signal, primary screen, cell-based, U2OS, AlphaScreen, inhibitor mode | inhibition, % at 15.6 µM | hit rate 0.17% among 350,000 | AlphaScreen anti-acetyl-lysine; with virally co-expressed GCN5 acetyltransferase;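 active = every replicate shows inhibition of at least 40%; inconclusive = mean inhibition at least 40% but some replicate below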;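 also: 0% = neutral control wells and 100% = positive control wells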
An asterisk follows results filed as active. The list is not random: actives were taken first. Their share in the collection is about 1.5%.

`O=C(CSc1ccccn1)Nc1ccc2c(c1)C(=O)c1ccccc1C2=O` gave Cneo AK release -7, MITF TRPM1 HTS 95* and PGC1a acetyl inh -1.
Screening C[C@@H]1CN([C@H](C)CO)C(=O)c2cc(NC(=O)c3ccncc3)ccc2O[C@@H]1CN(C)S(=O)(=O)c1ccc(F)cc1 returned Cneo AK release -2 and PGC1a acetyl inh -1.
`N/C(=N\OC(=O)c1ccc2c(c1)OCO2)c1cccnc1` gave Wnt act 62* and MITF TRPM1 HTS 77.
Screening COc1ccc(NC(=O)N(C)C[C@H]2Oc3c(NC(=O)Nc4ccc(C(F)(F)F)cc4)cccc3C(=O)N([C@@H](C)CO)C[C@H]2C)cc1 returned PGC1a acetyl inh 11.
`Cc1cc(NC(C)c2ccccc2)n2ncc(-c3ccccc3)c2n1` (configuration not stated) gave Cneo AK release -2, Wnt act 27, MITF TRPM1 HTS 122* and PGC1a acetyl inh -9.
Cc1ccccc1NC(=O)c1ccc(NC(=O)c2ccco2)cc1 was read as Cneo AK release 3, MITF TRPM1 HTS 12 and PGC1a acetyl inh -7.
`CC(C)Sc1nc2ncnc(N)c2[nH]1` gave Cneo AK release 114*, Wnt act -1, MITF TRPM1 HTS 2 and PGC1a acetyl inh 9.
N/C(=N\OC(=O)COc1ccc(Cl)cc1Br)c1ccncc1 was read as Wnt act 45* and MITF TRPM1 HTS 92*.
`O=C(Nc1ccc(F)cc1)Nc1ccc2c(c1)OCO2` gave Cneo AK release -4, Wnt act 27 and MITF TRPM1 HTS 104*.
`O=C(Nc1cccc(O)c1)c1ccc(NC(=O)c2cccs2)cc1` gave Cneo AK release -6, Wnt act 0, MITF TRPM1 HTS 103* and PGC1a acetyl inh -2.
Screening CCCNC(=O)C[C@H]1CC[C@H]2[C@@H](COC[C@@H](O)CN2C(=O)Nc2c(C)noc2C)O1 returned Cneo AK release 44 and PGC1a acetyl inh 6.
`O=C(NCC(=O)N1CCCCC1)c1sc2ccccc2c1Cl` gave Cneo AK release 3, Wnt act 45*, MITF TRPM1 HTS 114* and PGC1a acetyl inh 0.
C[C@@H]1CN([C@H](C)CO)C(=O)c2cccc(NS(=O)(=O)c3ccccc3)c2O[C@H]1CN(C)C(=O)Nc1ccc(F)cc1 was read as Cneo AK release -2 and PGC1a acetyl inh 1.
COc1cc(C=O)ccc1OCc1cccc(Br)c1 was read as Wnt act 42* and MITF TRPM1 HTS inconclusive.
O=C(NC[C@H]1N[C@H](CO)[C@@H]1c1ccc(C2=CCCCC2)cc1)c1cccc(F)c1 was read as Cneo AK release 2 and PGC1a acetyl inh -12.
`O=C(C[C@@H]1C=C[C@@H](NS(=O)(=O)c2ccccc2)[C@@H](CO)O1)NCc1ccc(Cl)c(Cl)c1` gave Cneo AK release -29 and PGC1a acetyl inh -2.
Screening CCc1nc2ccccc2n1Cc1ccc(OC)c(OC)c1 returned Cneo AK release 3, Wnt act -4, MITF TRPM1 HTS -15 and PGC1a acetyl inh -3.
For O=C(COc1ccccc1Br)Nc1ccc2c(c1)OCCCO2 the results were Wnt act 0, MITF TRPM1 HTS 108* and PGC1a acetyl inh -11.
c1ccc(-c2noc(COc3ccc4c(c3)OCO4)n2)cc1 was read as Cneo AK release 0, MITF TRPM1 HTS 97* and PGC1a acetyl inh -2.
Screening CC(C)NC(=O)N(C)C[C@H]1Oc2ncc(C#CC3(O)CCCC3)cc2C(=O)N([C@@H](C)CO)C[C@@H]1C returned Cneo AK release -6 and PGC1a acetyl inh 2.
Screening CC1CCc2c(sc(/N=C/c3cccnc3)c2C(N)=O)C1 (configuration not stated) returned Cneo AK release -1, Wnt act 1 and PGC1a acetyl inh 4.
For O=C(CC(SCCO)c1ccc(F)cc1)c1ccco1 (configuration not stated) the results were Cneo AK release 1 and MITF TRPM1 HTS 10.
C[C@@H]1CN([C@@H](C)CO)C(=O)c2cc(NC(=O)Nc3ccccc3)ccc2O[C@@H]1CN(C)Cc1ccc(Cl)c(Cl)c1 was read as PGC1a acetyl inh -12.
Screening C[C@@H]1CN([C@H](C)CO)C(=O)c2cc(NC(=O)Nc3ccc(F)cc3)ccc2O[C@@H]1CN(C)S(=O)(=O)c1ccccc1 returned Cneo AK release 9 and PGC1a acetyl inh 5.
`c1ccc2nc(-c3ccncc3)ccc2c1` gave Cneo AK release -2.
O=C(C1CCC1)N1CC[C@@H]2[C@@H](CO)Nc3ccc(C#Cc4ccc(F)cc4)cc3[C@@H]21 was read as PGC1a acetyl inh 9.
For O=C(CSc1ccccn1)Nc1ccc2c(c1)CCC2 the results were Cneo AK release -2 and MITF TRPM1 HTS 110*.
`c1ccc(Nc2nnc(-c3cccc4ccccc34)o2)cc1` gave Cneo AK release 0, Wnt act 38* and PGC1a acetyl inh -13.
Screening Cc1nc(SCC(=O)c2cccs2)c2oc3ccccc3c2n1 returned Cneo AK release 1, Wnt act 71* and PGC1a acetyl inh -5.
COC(=O)c1ccccc1NC(=O)c1c(O)c2c([nH]c1=O)CCCC2 was read as Cneo AK release 1, Wnt act 4, MITF TRPM1 HTS 4 and PGC1a acetyl inh 0.
NCCCn1c(C(=O)c2cc(Cl)c(N)c(Cl)c2)c2ccc(C(F)(F)F)cc2[n+]1[O-] was read as Cneo AK release -5, Wnt act -3, MITF TRPM1 HTS -15 and PGC1a acetyl inh -5.
For Fc1ccccc1-c1cc2ncccc2cn1 the results were Cneo AK release -1, Wnt act 34*, MITF TRPM1 HTS 71 and PGC1a acetyl inh 5.
Screening CO[C@@H]1CN(C)C(=O)c2ccc(NC(=O)c3ccc(F)cc3)cc2OC[C@@H](C)N(C(=O)CN(C)C)C[C@@H]1C returned PGC1a acetyl inh -31.
`O=C(c1cccc(F)c1)N1CCCCN2[C@@H](CO)[C@H](c3ccc(/C=C/c4ccccc4)cc3)[C@@H]2C1` gave Cneo AK release -1 and PGC1a acetyl inh -2.
Screening COc1ccc(N2C(=O)c3ccccc3NC23CCCCC3)cc1 returned Cneo AK release -5, Wnt act 28, MITF TRPM1 HTS 99* and PGC1a acetyl inh -16.
Screening COc1ccc(N(C(=O)CCl)C(C(=O)NCCc2ccccc2)c2cccs2)cc1 (configuration not stated) returned Cneo AK release 2, Wnt act 2, MITF TRPM1 HTS -87 and PGC1a acetyl inh 61*.
CNC(=O)C[C@H]1CC[C@@H]2[C@H](COc3ccc(NS(=O)(=O)c4cccc(F)c4)cc3C(=O)N2C)O1 was read as Cneo AK release -8 and PGC1a acetyl inh -1.
